Molecular target: Adenosine receptor A2a (Homo sapiens, UniProt P29274)
Assay: Displacement of [3H]ZM241385 from human AA2AR expressed in HEK293T cells after 2 hrs by liquid scintillation counter
Summary of the method: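 Membranes of HEK293T cells stably expressing AA2AR (40 µg protein) incubated with 1.7 nM (final) [3H]ZM241385 in 50 mM Tris·HCl pH 7.4, 2 h at 25 °C with shaking. Nonspecific binding defined with 100 µM CGS21680. Filtered over GF/B, washed three times with ice-cold buffer. Compounds giving ≥50% inhibition at 10 µM went to concentration-response curves. pKi values, n=3 in duplicate.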

Sequence of Adenosine receptor A2a (P29274 whole entry): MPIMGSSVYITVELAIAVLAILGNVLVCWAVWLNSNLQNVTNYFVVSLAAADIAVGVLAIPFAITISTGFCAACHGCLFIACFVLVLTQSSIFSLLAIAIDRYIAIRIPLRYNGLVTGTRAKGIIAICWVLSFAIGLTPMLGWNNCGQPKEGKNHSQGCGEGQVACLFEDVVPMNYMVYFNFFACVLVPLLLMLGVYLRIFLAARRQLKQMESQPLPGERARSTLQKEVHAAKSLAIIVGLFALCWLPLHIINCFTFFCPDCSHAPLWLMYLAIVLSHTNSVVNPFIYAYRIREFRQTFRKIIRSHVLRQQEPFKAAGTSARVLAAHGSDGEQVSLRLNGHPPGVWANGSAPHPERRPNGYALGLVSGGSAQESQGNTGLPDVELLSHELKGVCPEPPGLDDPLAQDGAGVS

Ki [µM]	Structure (SMILES)
5.01	N#CC(N=Nc1ccc(S(N)(=O)=O)cc1)c1nc2ccccc2[nH]1 (configuration not stated)
5.01	COc1cc(CN=Nc2ncnc3sc4c(c23)CCCC4)ccc1O

Reference: BindingDB's records for doi:10.1021/jm300280e (Radboud University Nijmegen Medical Centre, 2012)
